# The sample as a whole holds a higher share of hits than the screen did.
# V-ATPase pH = regulators of yeast V-ATPase proton transport. S. cerevisiae, pHLuorin cytosolic pH fluorescence. 350,000 compounds, 0.37% hits. response, % at 10 µM; in the data active means response mostly above about 7.3%, no sharp cut-off; inactive means mostly below about 5.4%; further: actives read high
# pCIP destab = p/CIP protein destabilization; F442A p/CIP-EGFP cells, EGFP fluorescence, 16 h; decrease of EGFP signal, % at 10 µM; 290,000 compounds, 0.01% hits;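 active means EGFP signal decrease of at least 30% at 10 µM or well 3 SD below plate mean, unless failing retest; inactive means the rest, including hits failing retest or dose response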
# Target sequence (Q05BA5 1-1403): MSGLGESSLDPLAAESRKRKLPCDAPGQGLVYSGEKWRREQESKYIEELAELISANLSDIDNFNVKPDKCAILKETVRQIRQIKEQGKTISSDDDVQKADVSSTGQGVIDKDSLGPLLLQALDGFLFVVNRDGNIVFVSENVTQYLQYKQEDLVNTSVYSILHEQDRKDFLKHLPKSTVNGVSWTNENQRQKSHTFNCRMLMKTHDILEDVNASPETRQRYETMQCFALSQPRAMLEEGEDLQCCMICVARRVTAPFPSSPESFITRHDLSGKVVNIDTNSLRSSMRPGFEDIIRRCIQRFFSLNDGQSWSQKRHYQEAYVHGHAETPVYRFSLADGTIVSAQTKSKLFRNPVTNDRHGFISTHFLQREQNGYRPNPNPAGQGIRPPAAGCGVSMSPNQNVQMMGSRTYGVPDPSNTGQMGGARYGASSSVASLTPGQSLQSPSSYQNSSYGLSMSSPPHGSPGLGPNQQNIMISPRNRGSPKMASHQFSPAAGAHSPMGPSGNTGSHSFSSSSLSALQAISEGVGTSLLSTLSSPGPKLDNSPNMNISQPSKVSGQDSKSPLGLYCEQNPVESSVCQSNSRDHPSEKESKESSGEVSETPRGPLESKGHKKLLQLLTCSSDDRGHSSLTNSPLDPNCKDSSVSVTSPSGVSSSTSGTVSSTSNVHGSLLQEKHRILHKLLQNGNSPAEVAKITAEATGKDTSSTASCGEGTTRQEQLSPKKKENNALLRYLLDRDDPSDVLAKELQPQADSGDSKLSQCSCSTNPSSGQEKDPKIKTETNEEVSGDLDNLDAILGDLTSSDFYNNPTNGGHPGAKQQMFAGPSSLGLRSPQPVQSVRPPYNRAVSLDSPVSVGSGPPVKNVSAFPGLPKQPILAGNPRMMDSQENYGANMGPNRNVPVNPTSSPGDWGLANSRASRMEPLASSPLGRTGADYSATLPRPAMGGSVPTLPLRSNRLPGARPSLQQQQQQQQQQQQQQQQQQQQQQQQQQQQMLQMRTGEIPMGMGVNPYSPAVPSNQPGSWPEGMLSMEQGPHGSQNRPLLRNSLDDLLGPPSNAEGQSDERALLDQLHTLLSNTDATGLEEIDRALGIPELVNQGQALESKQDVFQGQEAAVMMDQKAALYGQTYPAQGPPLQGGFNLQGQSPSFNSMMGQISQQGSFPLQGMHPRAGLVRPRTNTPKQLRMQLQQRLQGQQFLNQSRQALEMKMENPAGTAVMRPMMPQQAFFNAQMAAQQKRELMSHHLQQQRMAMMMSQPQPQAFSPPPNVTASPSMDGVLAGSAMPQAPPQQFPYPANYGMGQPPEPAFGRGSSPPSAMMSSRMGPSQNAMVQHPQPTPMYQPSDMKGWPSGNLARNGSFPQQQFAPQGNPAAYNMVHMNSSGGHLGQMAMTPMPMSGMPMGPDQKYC
# ABCB6 inh MLPCN = blocks the human ABCB6 transporter. K562-ABCB6 porphyrin accumulation, flow cytometry, 1 h; active compounds read low. AID 602162. Q9NP58. 360,000 compounds, 0.19% hits. fluorescence ratio to DMSO, % at 10 µM;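 active means fluorescence ratio to DMSO below 75%, the collection mean minus 3 SD; inconclusive means too few cells collected in the well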;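 further: signal is porphyrin accumulated inside mitochondria; 100% equals median channel fluorescence of DMSO control wells; lower ratio means ABCB6 inhibition with less porphyrin fluorescence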
# Dynein transport = dynein cargo transport inhibition. 220,000 compounds, 0.47% hits. 3617.4 mouse cells, GR-EGFP nuclear translocation imaging; test concentration mostly 20 µM; stimulated with dexamethasone, 1 µM; active compounds read low. z-score, hits read low;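 active means plate z-score of nuclear minus cytoplasmic receptor signal below a set negative limit, without overly bright fluorescence or cell loss, cut at about -3.5 in these data, passing the limit was not always enough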;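 further: z-score of nuclear minus cytoplasmic ring GR-EGFP intensity difference per well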
#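 Buffer or medium: tetracycline-free induction medium containing charcoal-stripped FBS / Reagent: dexamethasone agonist, 1.0 µM final, for 30 min / Technique: automated 10x imaging of fixed Hoechst-stained cells / Times: induction 48 h, compound 1 h, agonist 30 min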
# Cl transport mod = modulators of human KCC2 chloride dependent transport; 190,000 compounds, 2.2% hits; B-score of Tl+ flux slope (higher = more flux/activation; lower = inhibition) at 10 µM; Q9H2X9; KCC2 cells, thallium flux FluoZin-2 fluorescence;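 active means thallium flux slope and its plate-corrected score both differing from the plate sample mean at a set confidence after two filtering rounds, in either direction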;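 further: slope of fluorescence scaled to starting intensity during 10 to 20 s after thallium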
# KCC2 sec1 = KCC2 (human) modulation, secondary assay; HEK293-KCC2, thallium flux, FluoZin2 fluorescence; active compounds read high; AID 1713; shares compounds with Cl transport mod; 3,700 compounds, 15% hits; normalised thallium flux (F/F0 slope) at 10 µM;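 active means thallium flux slope above the same plate's solvent-only control mean plus 3 SD; inconclusive means the two replicate wells disagree; inactive means no significant difference from solvent-only control wells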
# KCC2 bumet counter = thallium flux persisting under bumetanide in KCC2 cells, counter-screen secondary assay; HEK293-KCC2 + bumetanide/ouabain, thallium flux FluoZin2; active compounds read high; normalized thallium flux at 10 µM; shares compounds with Cl transport mod; AID 1714; 3,700 compounds, 49% hits;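 active means thallium entry rate above the same plate's blocked-transporter control wells by more than 3 SD; inconclusive means the two repeat wells disagree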;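 further: raw slope of fluorescence over initial fluorescence between 10 and 20 s after thallium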
# KCC2 sec2 = confirmation of human KCC2 transport modulators | AID 1715 | normalized thallium flux at 10 µM | 3,700 compounds, 23% hits | HEK293-KCC2, thallium flux FluoZin2 fluorescence; actives lie on both sides; F/F0 rise rate, 10–20 s post-thallium | shares compounds with Cl transport mod;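 active means thallium flux slope more than 3 SD above or below the plate's solvent-only control mean, mostly below; inconclusive means the two repeat wells disagreed; inactive means no significant shift from solvent-only controls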;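 further: raw slope with 0.1% DMSO as baseline and bumetanide as block control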
# HEK293 Tl flux = parental HEK flux effect, counter-screen; shares compounds with Cl transport mod; HEK293 parental cells, thallium flux FluoZin2, ouabain; baseline-ratio fluorescence slope, 10–20 s after thallium; thallium flux rate (normalised fluorescence) at 10 µM; 3,700 compounds, 46% hits; AID 1716;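 active means thallium flux rate significantly above the same plate's solvent-only control wells, beyond their mean plus 3 SD; inconclusive means the two replicate wells gave conflicting results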
# KCC2 retest ouab = KCC2 (human) modulation, ouabain retest | HEK293-KCC2, thallium flux FluoZin2 fluorescence; bidirectional: low = inhibitor, high = activator | raw Tl+ flux slope (below DMSO = inhibition, above = activation) at 10 µM | 3,700 compounds, 48% hits | AID 1717 | shares compounds with Cl transport mod;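 active means thallium flux slope beyond 3 SD from same-plate DMSO control mean in most replicates, usually higher, sometimes lower; inconclusive means repeat tests gave conflicting results; inactive means no significant difference from controls in most replicates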;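 further: slope of initial-normalized fluorescence between seconds 10 and 20 after thallium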
# HEK counter2 = acts in parental HEK cells, second KCC2 counter-screen. shares compounds with Cl transport mod. HEK293 parental, thallium flux FluoZin-2 fluorescence slope. thallium flux slope at 10 µM. 3,700 compounds, 33% hits. AID 1718;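 active means thallium flux slope above the same plate's solvent-control mean plus 3 SD in both duplicate wells; inconclusive means duplicate wells that disagreed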;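 further: run without ouabain in cells lacking the KCC2 cotransporter; slope of fluorescence scaled to its starting value between 10 and 20 s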
# * marks the source's active call; other numbers are inactive results; ? = inconclusive; · = no result given.
SMILES,V-ATPase pH,pCIP destab,ABCB6 inh MLPCN,Dynein transport,Cl transport mod,KCC2 sec1,KCC2 bumet counter,KCC2 sec2,HEK293 Tl flux,KCC2 retest ouab,HEK counter2
CCc1ccccc1NC(=O)CCC(=O)c1cccs1,0,-16,102,·,·,·,·,·,·,·,·
Cc1nc(NC(=S)NC(=O)c2cncc(Br)c2)ccc1Br,1,-10,101,1.2,·,·,·,·,·,·,·
S=C(NCc1cccs1)Nc1ccc(Br)cc1Cl,1,-8,98,1.3,4.7*,0.0075,0.0095*,0.031,0.011*,0.018,0.012*
CC1=CCC[C@@H]2[C@@](C)(CC/C(C)=C/C(=O)O)[C@H](C)CC[C@@]12C,0,-7,96,-0.49,3.5*,0.0073,0.012*,0.027,0.015*,?,0.011
CN(C)c1ccc(/C=N/n2c(-c3ccccc3Br)n[nH]c2=S)cc1,-3,-10,105,2.6,5.8*,0.011,0.023*,0.031,0.012*,?,0.011
COc1ccc(NC(=O)C2CCN(S(C)(=O)=O)CC2)cc1OC,2,3,98,·,·,·,·,·,·,·,·
CCC(=O)Nc1ccc(NC(=O)c2ccco2)cc1,9,5,103,0.42,·,0.01,0.0094*,0.034,0.009*,0.023,?
Nc1c([N+](=O)[O-])cc2c3c(cccc13)CC2,·,·,99,·,·,·,·,·,·,·,·
CN(C)c1ccc(C(=O)/C=C/c2ccc(Br)cc2)cc1,11,3,107,2.1,0.84,·,·,·,·,·,·
O=C(O)Cn1ccnc1[N+](=O)[O-],4,·,99,·,·,·,·,·,·,·,·
Cc1scc(-c2n[nH]c(=S)n2C(C)c2ccccc2)c1C (stereo not drawn),-1,-7,102,0.55,7.7*,0.0093,0.04*,0.028,0.011*,?,?
O=C(COc1cccc(Br)c1)N/N=C/C(=O)c1ccccc1,-1,1,98,-0.048,5.9*,0.0055,0.014*,0.032,0.012*,?,0.015*
O=C(NNC(=S)Nc1cccc(C(F)(F)F)c1)c1ccc(Cl)cc1Cl,-1,-9,93,-0.47,6.3*,0.006,0.027*,0.033,0.021*,?,0.022*
CC(=O)c1cccc(NC(=S)NC(=O)c2ccc(Cl)cc2)c1,0,-4,103,-0.021,5.5*,0.0059,0.016*,0.031,0.011*,?,?
CN(CC(=O)Nc1ccc(N2CCOCC2)cc1)C(=O)CSc1ccccc1F,4,·,101,·,·,·,·,·,·,·,·
Cc1ccc(CSc2nc3sc(C)c(C)c3c(=O)n2Cc2ccco2)cc1,-2,-20,84,-0.28,9.4*,0.0073,0.019*,0.039*,0.024*,0.031*,0.023*
COc1cc(NC(=O)COC(=O)c2cnccn2)c(C)cc1[N+](=O)[O-],7,16,100,-0.12,0.5,·,·,·,·,·,·
COc1ccc(C(=O)c2c(N)sc3c2CCN(C)C3)cc1,-1,3,101,·,·,·,·,·,·,·,·
Cc1csc(NC(=O)C2CC(=O)N(Cc3ccco3)C2)n1 (stereo not drawn),-2,3,96,-0.23,2.8*,0.0058,0.0046,0.03,0.0078,0.019,0.0098
Cn1cccc1CC(=O)NNC(=S)Nc1ccc(F)cc1,-2,-8,102,-0.49,1.4,·,·,·,·,·,·
Cc1nn(C)cc1C(C)NC(=O)c1cc(COc2cccc3cnccc23)on1 (stereo not drawn),-1,-2,85,·,·,·,·,·,·,·,·
O=C(C1=C[C@H](c2ccc(Br)cc2)C[C@H](OCCCCO)O1)N1CCN(Cc2ccccc2)CC1,1,5,95,-1.8,-0.074,·,·,·,·,·,·
COC(=O)C1=CN(Cc2cccs2)C=C(C(=O)OC)C1c1cccc(O)c1,1,2,99,-0.58,-0.63,·,·,·,·,·,·
CCn1c(-c2ccccc2)c[nH]c1=S,·,-1,97,-0.41,0.063,·,·,·,·,·,·
COc1cccc(NC(=S)NN=C2CCC(C(C)(C)C)CC2)c1 (stereo not drawn),4,5,96,0.27,4.9*,0.006,0.009*,0.029,0.012*,0.02,0.011
SMILES,V-ATPase pH,pCIP destab,ABCB6 inh MLPCN,Dynein transport,Cl transport mod,KCC2 sec1,KCC2 bumet counter,KCC2 sec2,HEK293 Tl flux,KCC2 retest ouab,HEK counter2
Cc1ccc(NC(=O)Cc2ccc(F)cc2)cc1,-2,3,95,0.59,2.6*,0.0085,0.006,0.035,0.0038,0.02,0.011
O=C(OC(C(=O)NC1CCCC1)c1cccnc1)C1=Cc2ccccc2OC1 (stereo not drawn),-4,-10,103,-1.3,-3.2*,0.0084,?,0.033,0.0077,0.018,0.011
O=C(CSc1nnnn1-c1ccccc1)Nc1nsc(-c2ccc(Cl)cc2)n1,3,-5,96,0.64,-0.47,·,·,·,·,·,·
C(=C\c1ccccc1)/CN1CCN(C(CCc2ccccc2)c2nnnn2C2CCCCC2)CC1 (stereo not drawn),·,·,93,·,·,·,·,·,·,·,·
COC(=O)c1cc(NS(=O)(=O)c2ccc(C(C)C)cc2)ccc1N1CCOCC1,2,-8,97,1.5,-0.57,·,·,·,·,·,·
Cn1cc(/C=C2\SC(=O)NC2=S)c2ccccc21,1,-50,101,2.1,21*,0.013*,0.028*,0.03,0.018*,0.034*,?
S=c1[nH]nc(-c2ccc3ccccc3n2)n1-c1ccc(Cl)cc1,5,-17,108,0.075,14*,0.0069,0.032*,0.043*,0.029*,0.037*,0.026*
O=C(NC(=S)Nc1ccc2c(c1)OCCO2)c1ccccc1F,-1,-4,98,1.1,25*,0.0074,0.039*,0.042*,0.021*,0.038*,0.026*
COc1ccc(C(=O)c2ccc(OC)cc2O)c(O)c1,2,-6,97,-0.89,5.8*,0.0088,0.0053,0.029,0.0072,0.026,0.0097

# Source: PubChem
